≈ marks a conversion by molar mass, not a printed value.
Experiments:
Rattus norvegicus = species: Rattus norvegicus; assay: Inhibition of mitochondrial protein synthesis (MPS) in rat heart mitochondria; format: functional
Procedure, shortened: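 Rat heart mitochondria were incubated at 1 mg/mL protein (Bradford) in buffer with translation components (ADP, amino acids). Incorporation of S35 methionine was followed for 1 h at 30 °C, then quenched with cold 5% TCA/5 mM methionine. Triplicate aliquots were filtered, washed and counted. Compounds were tested at 6–7 concentrations, ≤1% organic. IC50 came from the linear portion of the percent-of-control curve, as the mean of ≥2 experiments.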

Enterococcus faecium = assay: Minimum inhibitory concentration measured against Enterococcus faecium; format: functional
Staphylococcus aureus = assay: Minimum inhibitory concentration measured against Staphylococcus aureus; format: functional
[1] = molecular target: T1, Amine oxidase [flavin-containing] B (Rattus norvegicus, UniProt P19643); assay: Inhibition of Monoamine oxidase B in rat primary hepatocytes; format: cell-based, Hepatocyte
T1 sequence (P19643 whole entry): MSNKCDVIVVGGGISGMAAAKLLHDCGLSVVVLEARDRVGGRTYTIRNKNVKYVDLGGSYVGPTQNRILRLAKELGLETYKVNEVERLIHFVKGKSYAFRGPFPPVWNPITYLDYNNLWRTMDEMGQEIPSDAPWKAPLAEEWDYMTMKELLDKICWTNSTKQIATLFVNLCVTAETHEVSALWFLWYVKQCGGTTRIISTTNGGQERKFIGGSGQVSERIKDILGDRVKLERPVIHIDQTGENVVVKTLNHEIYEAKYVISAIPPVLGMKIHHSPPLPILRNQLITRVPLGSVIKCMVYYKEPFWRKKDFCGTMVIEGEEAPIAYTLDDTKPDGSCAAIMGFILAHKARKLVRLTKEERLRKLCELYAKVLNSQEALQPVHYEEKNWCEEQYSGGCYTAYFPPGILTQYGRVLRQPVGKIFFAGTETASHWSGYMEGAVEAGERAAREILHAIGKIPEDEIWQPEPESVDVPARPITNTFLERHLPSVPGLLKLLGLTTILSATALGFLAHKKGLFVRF

[2] = tested on: Staphylococcus epidermidis; assay: Minimum inhibitory concentration measured against Staphylococcus epidermidis; format: functional
Moraxella catarrhalis = assay: Minimum inhibitory concentration measured against Moraxella catarrhalis; format: functional
Streptococcus pneumoniae = assay: Minimum inhibitory concentration measured against Streptococcus pneumoniae; format: functional

IC50 (Rattus norvegicus) [µM] | MIC (Enterococcus faecium) [µg/mL] | MIC (Staphylococcus aureus) [µg/mL] | IC50 [1] [µM] | MIC [2] [µg/mL] | MIC (Moraxella catarrhalis) [µg/mL] | MIC (Streptococcus pneumoniae) [µg/mL] | Structure (SMILES)
36 | 4 (≈ 8.73 µM) | 16 (≈ 34.9 µM) | > 150 | 4 (≈ 8.73 µM) | 128 (≈ 279 µM) | 2 (≈ 4.36 µM) | CC(=O)NC[C@H]1CN(c2ccc(/C=C(\Br)c3ccccc3C#N)c(F)c2)C(=O)O1
 | 1 (≈ 2.1 µM) | 2 (≈ 4.21 µM) |  | 1 (≈ 2.1 µM) | 4 (≈ 8.42 µM) | 1 (≈ 2.1 µM) | CC(=O)NC[C@H]1CN(c2ccc(/C=C(\Br)c3cccc(C(C)=O)c3)c(F)c2)C(=O)O1
> 300 | 16 (≈ 36.9 µM) | 16 (≈ 36.9 µM) | < 9.4 | 16 (≈ 36.9 µM) | 128 (≈ 295 µM) | 2 (≈ 4.62 µM) | CC(=O)NC[C@H]1CN(c2ccc(/C=C(\Br)c3ccccc3)c(F)c2)C(=O)O1
24 | 0.125 (≈ 0.273 µM) | 0.25 (≈ 0.546 µM) | > 150 | 0.125 (≈ 0.273 µM) | 1 (≈ 2.18 µM) | 0.25 (≈ 0.546 µM) | CC(=O)NC[C@H]1CN(c2ccc(/C=C(\Br)c3cccc(C#N)c3)c(F)c2)C(=O)O1
 | 2 (≈ 4.46 µM) | 2 (≈ 4.46 µM) |  | 1 (≈ 2.23 µM) | 8 (≈ 17.8 µM) | 2 (≈ 4.46 µM) | CC(=O)NC[C@H]1CN(c2ccc(/C=C(\Br)c3cccc(N)c3)c(F)c2)C(=O)O1
150 | 4 (≈ 8.14 µM) | 8 (≈ 16.3 µM) | > 300 | 8 (≈ 16.3 µM) | > 128 | 32 (≈ 65.1 µM) | COC(=O)c1cccc(/C(Br)=C/c2ccc(N3C[C@H](CNC(C)=O)OC3=O)cc2F)c1
 | 2 (≈ 4.31 µM) | 8 (≈ 17.2 µM) |  | 4 (≈ 8.62 µM) | 32 (≈ 68.9 µM) | 2 (≈ 4.31 µM) | COc1ccncc1/C(Br)=C/c1ccc(N2C[C@H](CNC(C)=O)OC2=O)cc1F
 | > 128 | > 128 |  | > 128 | 32 (≈ 63.3 µM) | 64 (≈ 127 µM) | COc1ccc(C(C)C)cc1/C(Br)=C/c1ccc(N2C[C@H](CNC(C)=O)OC2=O)cc1F
 | 0.5 (≈ 1.18 µM) | 1 (≈ 2.36 µM) |  | 0.25 (≈ 0.591 µM) | 1 (≈ 2.36 µM) | 0.5 (≈ 1.18 µM) | CC(=O)NC[C@H]1CN(c2ccc(/C=C(\Br)c3ccco3)c(F)c2)C(=O)O1

More lines, now with the values behind:

Structure (SMILES) | IC50 (Rattus norvegicus) [µM] | MIC (Enterococcus faecium) [µg/mL] | MIC (Staphylococcus aureus) [µg/mL] | IC50 [1] [µM] | MIC [2] [µg/mL] | MIC (Moraxella catarrhalis) [µg/mL] | MIC (Streptococcus pneumoniae) [µg/mL]
CC(=O)NC[C@H]1CN(c2ccc(/C=C/c3cncc(C#N)c3)c(F)c2)C(=O)O1 | 9.4 | 2 (≈ 5.26 µM) | 4 (≈ 10.5 µM) | > 300 | 2 (≈ 5.26 µM) | 16 (≈ 42.1 µM) | 16 (≈ 42.1 µM)
CC(=O)NC[C@H]1CN(c2ccc(/C=C(\Br)c3cccc(NC(C)=O)c3)c(F)c2)C(=O)O1 |  | 2 (≈ 4.08 µM) | 4 (≈ 8.16 µM) |  | 2 (≈ 4.08 µM) | 64 (≈ 131 µM) | 2 (≈ 4.08 µM)
CC(=O)NC[C@H]1CN(c2ccc(/C=C(\F)c3cccc(C#N)c3)c(F)c2)C(=O)O1 | > 300 | > 128 | > 128 | > 300 | 128 (≈ 322 µM) | > 128 | 2 (≈ 5.03 µM)
CC(=O)NC[C@H]1CN(c2ccc(/C=C(\F)c3cncnc3)c(F)c2)C(=O)O1 |  | 2 (≈ 5.34 µM) | 2 (≈ 5.34 µM) | 475 | 1 (≈ 2.67 µM) | 4 (≈ 10.7 µM) | 1 (≈ 2.67 µM)
CC(=O)NC[C@H]1CN(c2ccc(/C=C(\Br)c3ccncc3)c(F)c2)C(=O)O1 | 14 | 1 (≈ 2.3 µM) | 8 (≈ 18.4 µM) | 186 | 2 (≈ 4.61 µM) | 16 (≈ 36.8 µM) | 1 (≈ 2.3 µM)
CC(=O)NC[C@H]1CN(c2ccc(/C=C(\Br)c3ccc(C(C)=O)cc3)c(F)c2)C(=O)O1 |  | 32 (≈ 67.3 µM) | 64 (≈ 135 µM) |  | 64 (≈ 135 µM) | 128 (≈ 269 µM) | 1 (≈ 2.1 µM)
CC(=O)NC[C@H]1CN(c2ccc(/C=C(\Br)c3c(C)oc[n+]3C)c(F)c2)C(=O)O1 | 54 | 32 | 32 | 21 | 16 | 64 | 8
CC(=O)NC[C@H]1CN(c2ccc(/C=C(\F)c3cncc(C#N)c3)c(F)c2)C(=O)O1 | < 0.1 | 1 (≈ 2.51 µM) | 1 (≈ 2.51 µM) | > 300 | 0.5 (≈ 1.26 µM) | 4 (≈ 10 µM) | ≤ 0.125
CC(=O)NC[C@H]1CN(c2ccc(/C=C(/F)c3cccnc3)c(F)c2)C(=O)O1 |  | 4 (≈ 10.7 µM) | 8 (≈ 21.4 µM) |  | 4 (≈ 10.7 µM) | 32 (≈ 85.7 µM) | 4 (≈ 10.7 µM)
CC(=O)NC[C@H]1CN(c2ccc(/C=C(\Br)c3ccc(C(C)=O)s3)c(F)c2)C(=O)O1 |  | 0.5 (≈ 1.04 µM) | 1 (≈ 2.08 µM) |  | 0.5 (≈ 1.04 µM) | 2 (≈ 4.16 µM) | 0.5 (≈ 1.04 µM)
CC(=O)NC[C@H]1CN(c2ccc(/C=C(\Br)c3cccc(C(N)=O)c3)c(F)c2)C(=O)O1 |  | 2 (≈ 4.2 µM) | 4 (≈ 8.4 µM) |  | 4 (≈ 8.4 µM) | 16 (≈ 33.6 µM) | 4 (≈ 8.4 µM)
CC(=O)NC[C@H]1CN(c2ccc(/C=C(\F)c3nccs3)c(F)c2)C(=O)O1 |  | 2 (≈ 5.27 µM) | 2 (≈ 5.27 µM) | < 9.4 | 2 (≈ 5.27 µM) | 8 (≈ 21.1 µM) | 2 (≈ 5.27 µM)
CC(=O)NC[C@H]1CN(c2ccc(/C=C\F)c(F)c2)C(=O)O1 |  | 8 (≈ 27 µM) | 8 (≈ 27 µM) |  | 8 (≈ 27 µM) | 32 (≈ 108 µM) | 2 (≈ 6.75 µM)
CC(=O)NC[C@H]1CN(c2ccc(/C=C(\F)S(=O)(=O)c3ccccc3)c(F)c2)C(=O)O1 |  | 8 (≈ 18.3 µM) | 8 (≈ 18.3 µM) |  | 8 (≈ 18.3 µM) | 64 (≈ 147 µM) | 8 (≈ 18.3 µM)
CC(=O)NC[C@H]1CN(c2ccc(/C=C(\F)c3cnc(N)nc3)c(F)c2)C(=O)O1 |  | 8 (≈ 20.5 µM) | 16 (≈ 41.1 µM) |  | 4 (≈ 10.3 µM) | 32 (≈ 82.2 µM) | 8 (≈ 20.5 µM)

From ChEMBL document CHEMBL1134857, “The synthesis and biological evaluation of a novel series of antimicrobials of the oxazolidinone class” (Bioorg Med Chem Lett, 2002)
